Screens (PubChem)
IDH1 R132H inh – blocks human IDH1 R132H reductase activity; O75874; diaphorase/resazurin fluorescence, 60 min; inhibition, % at 10 µM; hit rate 0.18% among 70,000; AID 624101; in the data active = inhibition above about 34%; inconclusive = no clear call, values can overlap the other calls; inactive = below about 11%
GASC1 inh – inhibitors of human demethylase GASC-1 KDM4C. Q9H3R0. GST-KDM4C 2-372, H3K9me3 peptide, LANCE TR-FRET. inhibition, % at 12.5 µM. hit rate 0.15% among 96,000. AID 720574;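 active = mean replicate inhibition above about 25%, with at least 55% of replicates also reaching it, limit read from the data, passing the limit was not always enough; inconclusive = only one of those two conditions met; inactive = neither condition met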
Target sequence (Q9H3R0 2-372 limits assumed): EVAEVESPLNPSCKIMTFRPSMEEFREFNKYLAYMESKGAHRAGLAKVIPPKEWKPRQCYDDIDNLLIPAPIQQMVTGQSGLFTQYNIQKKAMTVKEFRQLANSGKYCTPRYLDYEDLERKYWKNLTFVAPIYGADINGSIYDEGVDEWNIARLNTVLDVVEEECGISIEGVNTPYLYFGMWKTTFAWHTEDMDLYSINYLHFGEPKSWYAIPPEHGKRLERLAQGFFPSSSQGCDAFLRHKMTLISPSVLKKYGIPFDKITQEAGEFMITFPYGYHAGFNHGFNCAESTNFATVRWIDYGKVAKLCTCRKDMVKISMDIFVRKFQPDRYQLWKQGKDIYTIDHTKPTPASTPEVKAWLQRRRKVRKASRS
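Test system – GST-tagged GASC-1 (JMJD2C) catalytic fragment, aa 2-372 · Medium – HEPES buffer, pH 7.5, plus ascorbate · Reagent – H3K9me3 peptide with Fe(II)/2OG · Compound – one test concentration per compound · Timing – 30 min reaction, 60 min detection, RT · Technique – TR-FRET with Eu antibody and ULight streptavidin, EDTA stop · Read-out basis – inhibition from TR-FRET ratio decrease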
T cruzi growth-1 – blocks T. cruzi growth in NIH3T3 culture. T. cruzi beta-gal in NIH3T3, GalScreen luminescence, 90 h. inhibition, % at 8.34 µM. hit rate 5.9% among 77,000;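 active = mean inhibition above about 93%, with at least 55% of replicates each passing it, limit read from the data, passing the limit was not always enough; inconclusive = only one of those two conditions holds; inactive = neither condition holds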
T cruzi growth-2 – Trypanosoma cruzi proliferation inhibition | shares compounds with T cruzi growth-1 | T. cruzi beta-gal in NIH3T3, GalScreen luminescence, 90 h | inhibition, % at 8.35 µM | hit rate 72% among 5,600 | AID 651739;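 active = mean replicate inhibition above about 95% and at least 55% of replicates individually reaching it, limit read from the data; inconclusive = only one of the two criteria is met; inactive = neither criterion is met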
T cruzi growth-3 – blocks T. cruzi growth in NIH3T3 host cells; shares compounds with T cruzi growth-1; T. cruzi beta-gal in NIH3T3, GalScreen luminescence, 90 h; inhibition, % at 2.09 µM; hit rate 21% among 5,600; AID 651740;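 active = mean inhibition above about 95%, with at least 55% of replicates also reaching it, limit read from the data; inconclusive = meets just one of the two conditions; inactive = meets neither condition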
NIH3T3 tox – kills mouse NIH/3T3 fibroblasts; hit rate 14% among 5,600; AID 651742; shares compounds with T cruzi growth-1; cytotoxicity (signal decrease), % at 8.35 µM; NIH/3T3 viability, CellTiter-Glo ATP luminescence, 90 h;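 active = mean signal decrease across replicates above about 35% based on untreated-well scatter, with enough replicates individually passing, limit read from the data; inconclusive = no rule stated though some were filed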
3T3 cytotox 2 – NIH/3T3 (mouse) viability loss | shares compounds with T cruzi growth-1 | NIH/3T3 viability, CellTiter-Glo ATP luminescence, 90 h | inhibition, % at 24.9 µM | hit rate 56% among 5,600 | AID 651744;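 active = mean loss of cell viability signal at or above a set limit, and enough replicates individually reaching it; inconclusive = meets only the mean limit or only the replicate share; inactive = meets neither condition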
A number is an active result. Only a selection was taken, and hits are over-represented in it overall.

How did C[C@H]1CCCCO[C@H](CN(C)C(=O)Cc2ccccc2)[C@@H](C)CN([C@@H](C)CO)C(=O)c2cc(NC(=O)Nc3ccc4c(c3)OCO4)ccc2O1 do in these assays?
IDH1 R132H inh: inactive; GASC1 inh: inactive; T cruzi growth-1: 115; T cruzi growth-2: 112; T cruzi growth-3: inactive; NIH3T3 tox: inactive; 3T3 cytotox 2: inactive

How did C[C@H]1CN([C@@H](C)CO)C(=O)c2cc(NC(=O)CCN3CCOCC3)ccc2O[C@@H]1CN(C)Cc1ccc(Oc2ccccc2)cc1 do in these assays?
IDH1 R132H inh: inactive; GASC1 inh: inactive; T cruzi growth-1: inactive

Results for CN(C)C(=O)c1ccc(-c2ccc([C@H]3[C@H]4CN(C(=O)C5CCCC5)CCCCN4[C@H]3CO)cc2)cc1 ?
T cruzi growth-1: inactive

How did CN(C)C(=O)c1ccc(-c2ccccc2[C@H]2[C@@H](C#N)N(C(=O)C3CCCC3)[C@H]2CO)cc1 do in these assays?
GASC1 inh: inactive

How did Cc1noc(C)c1NC(=O)Nc1ccc2c(c1)C(=O)N([C@@H](C)CO)C[C@H](C)[C@@H](CN(C)C(=O)Cc1ccccc1)OCCCC[C@@H](C)O2 do in these assays?
GASC1 inh: inactive; T cruzi growth-1: inactive

How did C[C@@H]1CN([C@@H](C)CO)S(=O)(=O)c2ccc(C#Cc3ccccn3)cc2O[C@H]1CN(C)C do in these assays?
IDH1 R132H inh: inactive; GASC1 inh: inactive

How did CC(C)(O)C#Cc1ccc([C@@H]2[C@H]3CN(C(=O)c4cccnc4)CCCCN3[C@H]2CO)cc1 do in these assays?
GASC1 inh: inactive; T cruzi growth-1: inactive

Results for O=C(c1ccc(F)cc1)N1CCCCN2[C@@H](CO)[C@H](c3ccc(/C=C/c4ccccc4)cc3)[C@@H]2C1 ?
GASC1 inh: inactive; T cruzi growth-1: 112; T cruzi growth-2: 95; T cruzi growth-3: inactive; NIH3T3 tox: 60; 3T3 cytotox 2: 103

How did CN1c2ccc(-c3ccccc3)cc2[C@H]2[C@H](CCN2C(=O)c2ccc(F)cc2)[C@H]1CO do in these assays?
GASC1 inh: inactive; T cruzi growth-1: inactive

What do the screens show for `C[C@H](CO)N1C[C@H](C)[C@@H](CN(C)Cc2ccc(-c3ccccc3)cc2)Oc2ccc(NS(C)(=O)=O)cc2CC1=O`?
IDH1 R132H inh: inactive; GASC1 inh: inactive; T cruzi growth-1: 118; T cruzi growth-2: 112; T cruzi growth-3: inconclusive; NIH3T3 tox: inactive; 3T3 cytotox 2: 105

What do the screens show for `O=C(C[C@H]1C=C[C@@H](NC(=O)Nc2ccc3c(c2)OCO3)[C@@H](CO)O1)NCc1ccc2c(c1)OCO2`?
GASC1 inh: inactive

How did C[C@@H]1CCCCO[C@@H](CN(C)C(=O)Nc2ccc(C(F)(F)F)cc2)[C@H](C)CN([C@@H](C)CO)C(=O)c2cc(NC(=O)NC3CCCCC3)ccc2O1 do in these assays?
IDH1 R132H inh: inactive; GASC1 inh: inactive; T cruzi growth-1: inconclusive; T cruzi growth-2: 101.4; T cruzi growth-3: inactive; NIH3T3 tox: inactive; 3T3 cytotox 2: inactive

How did O=C(C[C@@H]1CC[C@@H](NC(=O)CCN2CCCCC2)[C@@H](CO)O1)Nc1ccccc1 do in these assays?
GASC1 inh: inactive

Results for COc1ccc(NC(=O)Nc2ccc3c(c2)C(=O)N([C@H](C)CO)C[C@@H](C)[C@@H](CN(C)Cc2ccc4c(c2)OCO4)OCCCC[C@H](C)O3)cc1 ?
IDH1 R132H inh: inactive; T cruzi growth-1: inactive

What do the screens show for `O=C(C[C@@H]1CC[C@H]2[C@@H](COC[C@@H](O)CN2Cc2ccccc2F)O1)N[C@H]1CCN(Cc2ccccc2)C1`?
GASC1 inh: inactive; T cruzi growth-1: inactive

How did Cc1noc(C)c1S(=O)(=O)N(C)C[C@H]1Oc2ccc(NS(=O)(=O)c3ccccc3)cc2CC(=O)N([C@H](C)CO)C[C@@H]1C do in these assays?
IDH1 R132H inh: inactive; GASC1 inh: 45; T cruzi growth-1: inactive

What do the screens show for `Cc1ccccc1C(=O)Nc1sc2c(c1C(=O)NCc1ccco1)CCCC2`?
IDH1 R132H inh: inactive
